# Columns and labels:
# Assay type in all cases: functional
# Enterococcus faecalis = assay: Antibacterial activity against Enterococcus faecalis strain 29212
# How it was run: (§1)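 Broth microdilution MIC run to NCCLS standards: serial 2-fold dilutions in cation-adjusted Mueller–Hinton broth, inoculum ~5 × 10^5 CFU/mL, incubated 35 °C for 18–24 h. Trays were read by eye, and the MIC was taken as the lowest concentration giving complete growth inhibition (no visible turbidity).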
# Pseudomonas aeruginosa = assay: Antibacterial activity against Pseudomonas aeruginosa strain 27853; how it was run: as §1
# Staphylococcus aureus [1] = assay: Antibacterial activity against Staphylococcus aureus strain St au 33591 MRSA; how it was run: as §1
# Escherichia coli = assay: Antibacterial activity against Escherichia coli strain 25922; how it was run: as §1
# Staphylococcus aureus [2] = assay: Antibacterial activity against Staphylococcus aureus strain St au 29213; how it was run: as §1
smiles,measurement,setting,value
COc1c(N2C[C@@H](C)N[C@@H](C)C2)c(F)cc2c(=O)c(C(=O)O)cn(-c3ccc(O)cc3)c12,MIC,Enterococcus faecalis,50 µg/mL
same,MIC,Pseudomonas aeruginosa,50 µg/mL
same,MIC,Staphylococcus aureus [1],6.25 µg/mL
same,MIC,Escherichia coli,1.56 µg/mL
same,MIC,Staphylococcus aureus [2],3.13 µg/mL
NCC1CCN(c2nc3c(cc2F)c(=O)c(C(=O)O)cn3-c2ccc(O)cc2)C1 (stereo not given),MIC,Enterococcus faecalis,3.13 µg/mL
same,MIC,Pseudomonas aeruginosa,6.25 µg/mL
same,MIC,Staphylococcus aureus [1],1.56 µg/mL
same,MIC,Escherichia coli,3.13 µg/mL
same,MIC,Staphylococcus aureus [2],0.4 µg/mL
CN1CCC2CN(c3nc4c(cc3F)c(=O)c(C(=O)O)cn4-c3ccc(O)cc3)CC21 (stereo not given),MIC,Enterococcus faecalis,1.56 µg/mL
same,MIC,Pseudomonas aeruginosa,6.25 µg/mL
same,MIC,Staphylococcus aureus [1],0.2 µg/mL
same,MIC,Escherichia coli,0.1 µg/mL
same,MIC,Staphylococcus aureus [2],0.2 µg/mL
C[C@H](N)[C@H]1CCN(c2nc3c(cc2F)c(=O)c(C(=O)O)cn3-c2ccc(O)cc2)C1,MIC,Enterococcus faecalis,3.13 µg/mL
same,MIC,Pseudomonas aeruginosa,3.13 µg/mL
same,MIC,Staphylococcus aureus [1],0.78 µg/mL
same,MIC,Escherichia coli,3.13 µg/mL
same,MIC,Staphylococcus aureus [2],0.78 µg/mL
C[C@H]1CN(c2cc3c(cc2F)c(=O)c(C(=O)O)cn3-c2ccc(O)cc2)C[C@H]1N,MIC,Enterococcus faecalis,1.56 µg/mL
same,MIC,Pseudomonas aeruginosa,1.56 µg/mL
same,MIC,Staphylococcus aureus [1],0.2 µg/mL
same,MIC,Escherichia coli,0.2 µg/mL
same,MIC,Staphylococcus aureus [2],0.2 µg/mL
N[C@@H]1CN(c2cc3c(cc2F)c(=O)c(C(=O)O)cn3-c2ccc(O)cc2)CC12CC2,MIC,Enterococcus faecalis,0.78 µg/mL
same,MIC,Pseudomonas aeruginosa,1.56 µg/mL
same,MIC,Staphylococcus aureus [1],0.1 µg/mL
same,MIC,Escherichia coli,0.2 µg/mL
same,MIC,Staphylococcus aureus [2],0.2 µg/mL
C[C@@H]1C[C@H](N)CN1c1cc2c(cc1F)c(=O)c(C(=O)O)cn2-c1ccc(O)cc1,MIC,Enterococcus faecalis,12.5 µg/mL
same,MIC,Pseudomonas aeruginosa,50 µg/mL
same,MIC,Staphylococcus aureus [1],0.78 µg/mL
same,MIC,Escherichia coli,3.13 µg/mL
same,MIC,Staphylococcus aureus [2],0.78 µg/mL
NCC1CCN(c2cc3c(cc2F)c(=O)c(C(=O)O)cn3-c2ccc(O)cc2)C1 (stereo not given),MIC,Enterococcus faecalis,6.25 µg/mL
same,MIC,Pseudomonas aeruginosa,25 µg/mL
same,MIC,Staphylococcus aureus [1],0.78 µg/mL
same,MIC,Escherichia coli,1.56 µg/mL
same,MIC,Staphylococcus aureus [2],0.4 µg/mL
COc1c(N2C[C@@H]3[C@@H](N)[C@@H]3C2)c(F)cc2c(=O)c(C(=O)O)cn(-c3ccc(O)cc3)c12,MIC,Enterococcus faecalis,1.56 µg/mL
same,MIC,Pseudomonas aeruginosa,1.56 µg/mL
same,MIC,Staphylococcus aureus [1],0.1 µg/mL
same,MIC,Escherichia coli,0.1 µg/mL
same,MIC,Staphylococcus aureus [2],0.1 µg/mL
N[C@@H]1[C@H]2CN(c3nc4c(cc3F)c(=O)c(C(=O)O)cn4-c3ccc(O)cc3)C[C@@H]12,MIC,Enterococcus faecalis,0.78 µg/mL
same,MIC,Pseudomonas aeruginosa,0.78 µg/mL
same,MIC,Staphylococcus aureus [1],0.2 µg/mL
same,MIC,Escherichia coli,0.1 µg/mL
same,MIC,Staphylococcus aureus [2],0.2 µg/mL
N[C@@H]1CCC[C@@H]2CN(c3nc4c(cc3F)c(=O)c(C(=O)O)cn4-c3ccc(O)cc3)C[C@@H]21,MIC,Enterococcus faecalis,3.13 µg/mL
same,MIC,Pseudomonas aeruginosa,6.25 µg/mL
same,MIC,Staphylococcus aureus [1],0.4 µg/mL
same,MIC,Escherichia coli,3.13 µg/mL
same,MIC,Staphylococcus aureus [2],0.4 µg/mL
COc1c(N2C[C@@H](C)[C@@H](C)C2)c(F)cc2c(=O)c(C(=O)O)cn(-c3ccc(O)cc3)c12,MIC,Enterococcus faecalis,6.25 µg/mL
same,MIC,Pseudomonas aeruginosa,3.13 µg/mL
same,MIC,Staphylococcus aureus [1],0.78 µg/mL
same,MIC,Escherichia coli,0.78 µg/mL
same,MIC,Staphylococcus aureus [2],0.78 µg/mL
N[C@@H]1[C@H]2CN(c3cc4c(cc3F)c(=O)c(C(=O)O)cn4-c3ccc(O)cc3)C[C@@H]12,MIC,Enterococcus faecalis,1.56 µg/mL
same,MIC,Pseudomonas aeruginosa,3.13 µg/mL
same,MIC,Staphylococcus aureus [1],0.1 µg/mL
same,MIC,Escherichia coli,0.2 µg/mL
same,MIC,Staphylococcus aureus [2],0.1 µg/mL
N[C@H]1CN(c2nc3c(cc2F)c(=O)c(C(=O)O)cn3-c2ccc(O)cc2)CC12CC2,MIC,Enterococcus faecalis,0.78 µg/mL
same,MIC,Pseudomonas aeruginosa,0.78 µg/mL
same,MIC,Staphylococcus aureus [1],0.4 µg/mL
same,MIC,Escherichia coli,0.2 µg/mL
same,MIC,Staphylococcus aureus [2],0.2 µg/mL
COc1c(N2C[C@@H](C)[C@H](C)C2)c(F)cc2c(=O)c(C(=O)O)cn(-c3ccc(O)cc3)c12,MIC,Enterococcus faecalis,12.5 µg/mL
same,MIC,Pseudomonas aeruginosa,6.25 µg/mL
same,MIC,Staphylococcus aureus [1],0.78 µg/mL
same,MIC,Escherichia coli,0.78 µg/mL
same,MIC,Staphylococcus aureus [2],0.78 µg/mL
COc1c(N2CCC(CN)C2)c(F)cc2c(=O)c(C(=O)O)cn(-c3ccc(O)cc3)c12 (stereo not given),MIC,Enterococcus faecalis,25 µg/mL
same,MIC,Pseudomonas aeruginosa,50 µg/mL
same,MIC,Staphylococcus aureus [1],3.13 µg/mL
same,MIC,Escherichia coli,6.25 µg/mL
same,MIC,Staphylococcus aureus [2],3.13 µg/mL
NC1CCN(c2cc3c(cc2F)c(=O)c(C(=O)O)cn3-c2ccc(O)cc2)C1 (stereo not given),MIC,Enterococcus faecalis,3.13 µg/mL
same,MIC,Pseudomonas aeruginosa,1.56 µg/mL
same,MIC,Staphylococcus aureus [1],0.4 µg/mL
same,MIC,Escherichia coli,0.4 µg/mL
same,MIC,Staphylococcus aureus [2],0.4 µg/mL
C[C@H](N)[C@H]1CCN(c2cc3c(cc2F)c(=O)c(C(=O)O)cn3-c2ccc(O)cc2)C1,MIC,Enterococcus faecalis,3.13 µg/mL
same,MIC,Pseudomonas aeruginosa,25 µg/mL
same,MIC,Staphylococcus aureus [1],0.78 µg/mL
same,MIC,Escherichia coli,1.56 µg/mL
same,MIC,Staphylococcus aureus [2],0.4 µg/mL
C[C@H](N)[C@@H]1CCN(c2cc3c(cc2F)c(=O)c(C(=O)O)cn3-c2ccc(O)cc2)C1,MIC,Enterococcus faecalis,6.25 µg/mL
same,MIC,Pseudomonas aeruginosa,25 µg/mL
same,MIC,Staphylococcus aureus [1],0.4 µg/mL
same,MIC,Escherichia coli,1.56 µg/mL
same,MIC,Staphylococcus aureus [2],0.4 µg/mL
N[C@@H]1CN(c2nc3c(cc2F)c(=O)c(C(=O)O)cn3-c2ccc(O)cc2)CC12CC2,MIC,Enterococcus faecalis,25 µg/mL
same,MIC,Pseudomonas aeruginosa,3.13 µg/mL
same,MIC,Staphylococcus aureus [1],1.56 µg/mL
same,MIC,Escherichia coli,1.56 µg/mL
same,MIC,Staphylococcus aureus [2],1.56 µg/mL
C[C@@H]1CN(c2nc3c(cc2F)c(=O)c(C(=O)O)cn3-c2ccc(O)cc2)C[C@H](C)N1,MIC,Enterococcus faecalis,12.5 µg/mL
same,MIC,Pseudomonas aeruginosa,6.25 µg/mL
same,MIC,Staphylococcus aureus [1],6.25 µg/mL
same,MIC,Escherichia coli,0.4 µg/mL
same,MIC,Staphylococcus aureus [2],3.13 µg/mL
C[C@@H]1CN(c2cc3c(cc2F)c(=O)c(C(=O)O)cn3-c2ccc(O)cc2)C[C@H](C)N1,MIC,Enterococcus faecalis,3.13 µg/mL
same,MIC,Pseudomonas aeruginosa,3.13 µg/mL
same,MIC,Staphylococcus aureus [1],0.4 µg/mL
same,MIC,Escherichia coli,0.1 µg/mL
same,MIC,Staphylococcus aureus [2],0.2 µg/mL
CN1CCCC2CN(c3cc4c(cc3F)c(=O)c(C(=O)O)cn4-c3ccc(O)cc3)CC21 (stereo not given),MIC,Enterococcus faecalis,3.13 µg/mL
same,MIC,Pseudomonas aeruginosa,6.25 µg/mL
same,MIC,Staphylococcus aureus [1],0.4 µg/mL
same,MIC,Escherichia coli,0.2 µg/mL
same,MIC,Staphylococcus aureus [2],0.2 µg/mL
